Measured values published in ChEMBL document CHEMBL1148835, “Weak base dispiro-1,2,4-trioxolanes: potent antimalarial ozonides” (Bioorg Med Chem Lett, 2007).
pIC50: −log10 of the molar value. Values after ≈ are worked out from the molar mass of the structure shown.

Experiments:
Plasmodium falciparum [1] = assay: Antimalarial activity against chloroquine-sensitive Plasmodium falciparum NF54; type: functional, organism-based
Procedure, shortened: (§1)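 In vitro growth assay using asexual P. falciparum cultures, K1 for line 1 and NF54 for line 2. Each value is the mean of 2–3 determinations. Individual measurements differed by less than 50%.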

Plasmodium berghei = assay: Antimalarial activity as reduced parasitaemia against Plasmodium berghei infected MORO mice (Mus musculus) at 10 mg/kg peroral dose; type: functional; parameters: scale not given: the % may be the effect or the level left; settings: route oral
Procedure, shortened: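 Groups of three P. berghei-infected MORO mice were given a single oral 10 mg/kg dose on day 1 post-infection. Read-out was percent reduction in parasitemia on day 3 post-infection.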

Plasmodium falciparum [2] = assay: Antimalarial activity against chloroquine-resistant Plasmodium falciparum K1; type: functional, organism-based; procedure, shortened: as §1
[3] = Bioavailability in Sprague-Dawley rat at 25 mg/kg, po; type: ADME, organism-based; settings: in vivo
Rattus norvegicus = species: Rattus norvegicus; assay: Neurotoxicity in rat; type: toxicity, organism-based; settings: in vivo
Procedure, shortened: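 Five-day toxicity study in male rats with daily oral administration, including observation for signs of neurotoxicity.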

[4] = Biodistribution in Sprague-Dawley rat at 25 mg/kg, iv and 50 mg/kg, po; type: ADME, organism-based; settings: in vivo
Procedure, shortened: (§2)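 Rats were dosed 25 mg/kg IV via a jugular cannula in aqueous citrate buffer, pH 3. Separately, 50 mg/kg was given by oral gavage as a suspension in 0.5% w/v aqueous HPMC. Carotid-cannula serial blood samples were centrifuged immediately and the plasma stored at -80 °C. Plasma was assayed by LC/MS against a calibration curve prepared in plasma. Values are the average of 2–3 determinations.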

[5] = Plasma clearance in Sprague-Dawley rat at 25 mg/kg, iv and 50 mg/kg, po; type: ADME, organism-based; procedure, shortened: as §2
[6] = Half life in Sprague-Dawley rat at 25 mg/kg, iv and 50 mg/kg, po; type: ADME, organism-based; settings: in vivo; procedure, shortened: as §2
[7] = biological target: Voltage-gated inwardly rectifying potassium channel KCNH2 (Homo sapiens, UniProt Q12809); assay: Inhibition of hERG by patch clamp assay; type: toxicity
[8] = Biodistribution in Sprague-Dawley rat at 4 mg/kg, iv and 10 mg/kg, po; type: ADME, organism-based; settings: in vivo
Procedure, shortened: (§3)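 Rats were dosed 4 mg/kg IV via a jugular cannula fitted the day before, in 40% v/v propylene glycol, 10% v/v ethanol and water. Separately, 10 mg/kg was given by oral gavage as a suspension in 0.5% w/v aqueous HPMC. Serial blood was drawn via a carotid cannula and the plasma stored at -80 °C. Plasma was quantified by LC/MS against a calibration curve prepared in plasma. Values are the average of 2–3 determinations.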

[9] = Half life in Sprague-Dawley rat at 4 mg/kg, iv and 10 mg/kg, po; type: ADME, organism-based; settings: in vivo; procedure, shortened: as §3
[10] = Plasma clearance in Sprague-Dawley rat at 4 mg/kg, iv and 10 mg/kg, po; type: ADME, organism-based; procedure, shortened: as §3
[11] = Plasma clearance in Sprague-Dawley rat at 10 mg/kg, iv and 50 mg/kg, po; type: ADME, organism-based
Procedure, shortened: (§4)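 Rats were dosed 10 mg/kg IV via a jugular cannula in 10% v/v propylene glycol, 10% v/v ethanol and water. Separately, 50 mg/kg was given by oral gavage as a suspension in 0.5% w/v aqueous HPMC. Serial blood was drawn via a carotid cannula and the plasma stored at -80 °C. LC/MS quantification used a calibration curve prepared in plasma. Values are the average of 2–3 determinations.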

[12] = Half life in Sprague-Dawley rat at 10 mg/kg, iv and 50 mg/kg, po; type: ADME, organism-based; settings: in vivo; procedure, shortened: as §4
[13] = Bioavailability in Sprague-Dawley rat at 10 mg/kg, po; type: ADME, organism-based; settings: in vivo; procedure, shortened: as §3
[14] = Biodistribution in Sprague-Dawley rat at 10 mg/kg, iv and 50 mg/kg, po; type: ADME, organism-based; settings: in vivo; procedure, shortened: as §4

Chain of Voltage-gated inwardly rectifying potassium channel KCNH2 (Q12809 whole entry): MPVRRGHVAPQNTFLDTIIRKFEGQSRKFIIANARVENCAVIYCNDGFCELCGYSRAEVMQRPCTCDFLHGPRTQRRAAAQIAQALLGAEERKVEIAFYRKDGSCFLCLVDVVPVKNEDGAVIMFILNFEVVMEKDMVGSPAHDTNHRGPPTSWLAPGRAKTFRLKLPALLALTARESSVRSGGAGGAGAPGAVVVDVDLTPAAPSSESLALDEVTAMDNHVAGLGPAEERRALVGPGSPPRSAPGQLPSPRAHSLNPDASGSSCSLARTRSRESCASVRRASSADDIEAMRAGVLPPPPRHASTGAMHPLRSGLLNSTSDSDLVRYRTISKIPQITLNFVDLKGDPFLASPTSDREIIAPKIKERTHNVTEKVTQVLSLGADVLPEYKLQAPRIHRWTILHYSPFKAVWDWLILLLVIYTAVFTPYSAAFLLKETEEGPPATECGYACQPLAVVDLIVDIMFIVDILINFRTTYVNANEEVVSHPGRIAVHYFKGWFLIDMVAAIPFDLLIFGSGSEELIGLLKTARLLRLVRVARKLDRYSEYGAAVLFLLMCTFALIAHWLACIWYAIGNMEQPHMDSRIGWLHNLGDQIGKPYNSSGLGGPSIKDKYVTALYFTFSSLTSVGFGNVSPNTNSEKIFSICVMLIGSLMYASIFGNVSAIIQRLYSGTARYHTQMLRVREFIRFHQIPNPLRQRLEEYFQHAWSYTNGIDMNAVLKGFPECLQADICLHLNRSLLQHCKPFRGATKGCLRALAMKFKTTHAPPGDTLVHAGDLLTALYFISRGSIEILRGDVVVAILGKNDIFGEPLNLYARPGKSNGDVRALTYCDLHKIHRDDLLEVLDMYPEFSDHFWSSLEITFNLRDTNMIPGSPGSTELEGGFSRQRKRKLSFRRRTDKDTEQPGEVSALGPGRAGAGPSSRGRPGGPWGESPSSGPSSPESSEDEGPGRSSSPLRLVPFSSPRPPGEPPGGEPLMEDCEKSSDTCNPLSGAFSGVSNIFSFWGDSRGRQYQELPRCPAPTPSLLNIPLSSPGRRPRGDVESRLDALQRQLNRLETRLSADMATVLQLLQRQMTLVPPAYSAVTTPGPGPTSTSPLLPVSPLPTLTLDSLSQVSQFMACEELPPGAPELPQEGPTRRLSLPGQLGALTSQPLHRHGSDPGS

Row | Compound | IC50 (Plasmodium falciparum [1]) [ng/mL] | Activity (Plasmodium berghei) [%] | IC50 (Plasmodium falciparum [2]) [ng/mL] | further results
1 | Cc1ccc(S(=O)(=O)O)cc1.N[C@H]1CC[C@]2(CC1)OO[C@]1(O2)C2CC3CC(C2)CC1C3 | 0.31 | 98 |  | 
2 | OCC[C@H]1CC[C@]2(CC1)OO[C@]1(O2)C2CC3CC(C2)CC1C3 | 0.75 (≈ 2.43 nM) | 89 | 0.3 (≈ 0.973 nM) | 
3 | c1cnn(C[C@H]2CC[C@]3(CC2)OO[C@]2(O3)C3CC4CC(C3)CC2C4)c1 | 1.2 (≈ 3.48 nM) | 78 | 1 (≈ 2.9 nM) | 
4 | c1c[nH]c(C[C@H]2CC[C@]3(CC2)OO[C@]2(O3)C3CC4CC(C3)CC2C4)n1 |  | 71 |  | 
5 | C1C2CC3CC1CC(C2)[C@]31OO[C@@]2(CC[C@H](Cc3nnn[nH]3)CC2)O1 | 55 (≈ 159 nM) | 40 | 46 (≈ 133 nM) | 
6 | NC(=O)c1cn(C[C@H]2CC[C@]3(CC2)OO[C@]2(O3)C3CC4CC(C3)CC2C4)cn1 |  | 99.76 |  | 
7 | c1cn(CC[C@H]2CC[C@]3(CC2)OO[C@]2(O3)C3CC4CC(C3)CC2C4)cn1 | 0.4 (≈ 1.12 nM) |  | 0.44 (≈ 1.23 nM) | 
8 | NC(=O)CNC[C@H]1CC[C@]2(CC1)OO[C@]1(O2)C2CC3CC(C2)CC1C3 | 0.59 (≈ 1.68 nM) |  | 0.3 (≈ 0.856 nM) | bioavailability [3]: 58%; Activity (Rattus norvegicus): Non-toxic; Vd [4]: 13 L/kg; clearance [5]: 102 mL/min/kg; half-life [6]: 1.57 h; pIC50 [7]: 5.57
9 | O=CN1CCN(C[C@H]2CC[C@]3(CC2)OO[C@]2(O3)C3CC4CC(C3)CC2C4)CC1 |  | 99.01 |  | 
10 | NS(=O)(=O)c1ccc(N[C@H]2CC[C@]3(CC2)OO[C@]2(O3)C3CC4CC(C3)CC2C4)cc1 | 3 (≈ 6.9 nM) | 99.98 | 2.7 (≈ 6.21 nM) | 
11 | CC(C)(C)C1CCC2(CC1)OOC1(CCC(CN)CC1)O2.CS(=O)(=O)O (stereo not drawn) | > 100 | 0 | > 100 | 
12 | CS(=O)(=O)O.NC[C@H]1CC[C@]2(CC1)OOC1(O2)C2CC3CC(C2)CC1C3 (stereo partly drawn) |  |  | 0.39 | bioavailability [3]: 31%; Activity (Rattus norvegicus): Non-toxic; Vd [4]: 39 L/kg; clearance [5]: 177 mL/min/kg; half-life [6]: 2.5 h; pIC50 [7]: 5.74
13 | C1C2CC3CC1CC(C2)C31OO[C@]2(CC[C@@H](CNC3CC3)CC2)O1.CS(=O)(=O)O (stereo partly drawn) | 0.45 |  | 0.56 | 
14 | CS(=O)(=O)O.O=C(O)CNC[C@H]1CC[C@]2(CC1)OOC1(O2)C2CC3CC(C2)CC1C3 (stereo partly drawn) | 17 |  | 11 | 
15 | CS(=O)(=O)O.NC(=O)CCNC[C@H]1CC[C@]2(CC1)OOC1(O2)C2CC3CC(C2)CC1C3 (stereo partly drawn) | 0.91 | 99.92 | 0.41 | 
16 | CC(C)(N)CNC[C@H]1CC[C@]2(CC1)OOC1(O2)C2CC3CC(C2)CC1C3.CS(=O)(=O)O.CS(=O)(=O)O (stereo partly drawn) | 0.83 |  | 0.49 | 
17 | CN(C)C[C@H]1CC[C@]2(CC1)OOC1(O2)C2CC3CC(C2)CC1C3.CS(=O)(=O)O (stereo partly drawn) | 0.75 |  | 0.35 | 
18 | CS(=O)(=O)O.c1csc(NC[C@H]2CC[C@]3(CC2)OOC2(O3)C3CC4CC(C3)CC2C4)n1 (stereo partly drawn) | 2.2 |  | 2.3 | 
19 | CS(=O)(=O)O.c1ncn(C[C@H]2CC[C@]3(CC2)OOC2(O3)C3CC4CC(C3)CC2C4)n1 (stereo partly drawn) | 1.7 |  | 0.9 | 
20 | CS(=O)(=O)O.NOC[C@H]1CC[C@]2(CC1)OOC1(O2)C2CC3CC(C2)CC1C3 (stereo partly drawn) | 20 | 47 | 28 | 
21 | NC(=O)CN(CC(N)=O)C[C@H]1CC[C@]2(CC1)OO[C@]1(O2)C2CC3CC(C2)CC1C3 | 2 (≈ 4.91 nM) | 86 | 1.7 (≈ 4.17 nM) | 
22 | NC(=O)c1ccc(N[C@H]2CC[C@]3(CC2)OO[C@]2(O3)C3CC4CC(C3)CC2C4)cc1 | 1 (≈ 2.51 nM) | 99.98 | 1.1 (≈ 2.76 nM) | 
23 | NC(=O)c1cncn1C[C@H]1CC[C@]2(CC1)OO[C@]1(O2)C2CC3CC(C2)CC1C3 |  | 99.77 |  | 
24 | OC[C@H]1CC[C@]2(CC1)OO[C@]1(O2)C2CC3CC(C2)CC1C3 |  |  |  | Vd [8]: 5.3 L/kg; half-life [9]: 0.45 h; clearance [10]: 136 mL/min/kg
25 | NS(=O)(=O)c1ccc(NC[C@H]2CC[C@]3(CC2)OO[C@]2(O3)C3CC4CC(C3)CC2C4)cc1 |  | 99.95 |  | 
26 | O=C1CN(C[C@H]2CC[C@]3(CC2)OO[C@]2(O3)C3CC4CC(C3)CC2C4)CCN1 | 1.8 (≈ 4.78 nM) |  | 1.3 (≈ 3.45 nM) | 
27 | CCOC(=O)NC[C@H]1CC[C@]2(CC1)OO[C@]1(O2)C2CC3CC(C2)CC1C3 | 0.56 (≈ 1.53 nM) |  |  | 
28 | Cl.c1cn(C[C@H]2CC[C@]3(CC2)OO[C@]2(O3)C3CC4CC(C3)CC2C4)cn1 | 1.1 |  | 1.3 | Activity (Rattus norvegicus): Non-toxic; clearance [11]: 60.1 mL/min/kg; half-life [12]: 0.783 h; bioavailability [13]: 36%; Vd [14]: 4.1 L/kg
29 | Cl.NCC[C@H]1CC[C@]2(CC1)OO[C@]1(O2)C2CC3CC(C2)CC1C3 | 0.48 |  | 0.15 | 
